Assay results as given in ChEMBL document CHEMBL5380827, “Structure-Based Design of Y-Shaped Covalent TEAD Inhibitors” (J Med Chem, 2023).

Experiments:
[1] = Inhibition of N-terminal His6-tagged human recombinant TEAD3 (216 to 434 residues)/ recombinant YBD (unknown origin) incubated for 5 hrs by TR-FRET assay
How it was run: (§1)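 His-tagged TEAD YAP-binding domain protein (100 nM), expressed in Rosetta(DE3) pLysS and purified by cobalt resin then gel filtration. Protein preincubated with inhibitor for 5 h in 50 mM HEPES pH 7.5, 200 mM NaCl, 0.1% Pluronic F-68. Then 800 nM tracer WZJ-10 and anti-6His Tb cryptate (50 ng/mL final) added; TR-FRET read at 490/520 nm. Mean ± SEM of two experiments, each in biological triplicate.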

[2] = Inhibition of N-terminal His6-tagged human recombinant TEAD2 (217 to 447 residues)/ recombinant YBD (unknown origin) incubated for 5 hrs by TR-FRET assay; how it was run: as §1
[3] = Inhibition of N-terminal GST/His6-tagged human recombinant TEAD1 (209 to 424 residues)/YBD (unknown origin) incubated for 5 hrs by TR-FRET assay; how it was run: as §1
[4] = Inhibition of N-terminal His6-tagged human recombinant TEAD4 (209 to 427 residues)/ recombinant YBD (unknown origin) incubated for 5 hrs by TR-FRET assay; how it was run: as §1
[5] = Inhibition of TEAD transcriptional activity in human NCI-H226 cells assessed as luciferase activity measured for 3 days by reporter gene assay; format: cell-based; details: NCI-H226, 72 h
How it was run: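 NCI-H226 cells transduced with a pan-TEAD response element luciferase reporter lentivirus (8 μg/mL polybrene) and puromycin-selected. Seeded at 1000 cells per well in 384-well plates and treated with inhibitor for 3 days. Luciferase read with One-Glo and normalized to CellTiter-Glo viability.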

NCI-H226 = assay: Antiproliferative activity against human NCI-H226 cells assessed as reduction in cell viability measured for 5 days by celliter-glo assay; format: functional, cell-based; details: NCI-H226, 120 h
How it was run: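 NCI-H226 mesothelioma cells grown in RPMI1640 with 10% FBS and 1% penicillin/streptomycin, seeded at 100 cells per well in 384-well plates. Inhibitor added by digital dispenser, 5-day incubation. CellTiter-Glo luminescence read after 20 min, normalized to DMSO-treated samples. Mean ± SD of n = 3 biological independent samples.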

[6] = Antiproliferative activity against human 94T778 cells assessed as reduction in cell viability measured for 5 days by celliter-glo assay; format: functional, cell-based; details: 94T778, 120 h
How it was run: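 94T778 well-differentiated liposarcoma cells grown in RPMI1640 with 10% FBS and 1% penicillin/streptomycin. Treated with inhibitor for 5 days and viability read as CellTiter-Glo luminescence. Mean ± SD of n = 3 biological independent samples.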

Row | Compound | IC50 [1] | IC50 [2] | IC50 [3] | IC50 [4] | IC50 [5] | IC50 (NCI-H226) | IC50 [6]
1 | CC#CC(=O)N1C[C@@H](n2cc(-c3cccnc3)nn2)[C@H](OCc2ccc(C(F)(F)F)cc2)C1 | 47 nM | 459 nM | 44 nM | > 10000 nM | 229 nM | – | –
2 | CN(C)C/C=C/C(=O)N1C[C@@H](n2cc(-c3cccnc3)nn2)[C@H](OCc2ccc(C(F)(F)F)cc2)C1 | 1640 nM | > 10000 nM | 1030 nM | > 10000 nM | 1710 nM | – | –
3 | C=C(F)C(=O)N1C[C@@H](n2cc(-c3cccnc3)nn2)[C@H](OCc2ccc(C(F)(F)F)cc2)C1 | 31 nM | 197 nM | 29 nM | 467 nM | 86 nM | 131 nM | 173 nM
4 | C=C(C(=O)N1C[C@@H](n2cc(-c3cccnc3)nn2)[C@H](OCc2ccc(C(F)(F)F)cc2)C1)C(F)(F)F | 19 nM | 19 nM | 42 nM | > 10000 nM | 2740 nM | – | –
5 | C=C(F)C(=O)N1C[C@@H](Nc2ncccn2)[C@H](OCc2ccc(C(F)(F)F)cc2)C1 | 32 nM | 275 nM | 47 nM | 71 nM | 17 nM | 24 nM | 40 nM
6 | Cc1cccc([C@H](C)NC(=O)c2ccc3c(-c4ccc(C(F)(F)F)cc4)cccc3c2)n1 | 19 nM | 40 nM | 31 nM | 35 nM | – | – | –
7 | C=CC(=O)N1C[C@@H](n2cc(-c3cccnc3)nn2)[C@H](OCC23CC4CC(CC(C4)C2)C3)C1 (mixture of isomers) | 38 nM | 26 nM | 118 nM | 604 nM | 1380 nM | – | –
8 | C=CC(=O)N1C[C@@H](OCc2ccc(C(F)(F)F)cc2)[C@H](c2ccc(S(C)(=O)=O)cc2)C1 (racemic) | 51 nM | 305 nM | 51 nM | 83 nM | 153 nM | – | –
9 | C=CC(=O)N1CC[C@@H](OCc2ccc(C(F)(F)F)cc2)[C@H](Nc2ncc(F)cn2)C1 (racemic) | 121 nM | 1240 nM | 56 nM | 427 nM | 171 nM | 246 nM | 1020 nM
10 | C=CC(=O)N1C[C@@H](n2cc(-c3cccnc3)nn2)[C@H](OCc2ccc(C(F)(F)F)cn2)C1 (racemic) | 144 nM | 230 nM | 207 nM | 2480 nM | 670 nM | – | –
11 | C=CC(=O)N1C[C@@H](n2cc(-c3cccnc3)nn2)[C@H](OCC2CCC(F)(F)CC2)C1 (racemic) | 68 nM | 50 nM | 264 nM | 685 nM | 467 nM | – | –
12 | C=CC(=O)N1C[C@@H](n2cccn2)[C@H](OCc2ccc(C(F)(F)F)cc2)C1 (racemic) | 36 nM | 178 nM | 56 nM | 111 nM | 131 nM | 368 nM | 258 nM
13 | C=CC(=O)N1C[C@@H](n2ncccc2=O)[C@H](OCc2ccc(C(F)(F)F)cc2)C1 (racemic) | 50 nM | 103 nM | 42 nM | 98 nM | 90 nM | 150 nM | 214 nM
14 | C=CC(=O)N1C[C@@H](n2cc(-c3cccnc3)nn2)[C@H](OCc2ccc(C(F)(F)F)cc2)C1 (racemic) | 26 nM | 49 nM | 37 nM | 25 nM | 106 nM | 63 nM | 173 nM
15 | C=CC(=O)N1C[C@@H](n2cc(-c3cccnc3)nn2)[C@H](OCc2ccc(C(F)(F)F)nc2)C1 (racemic) | 834 nM | 911 nM | 391 nM | > 10000 nM | 2210 nM | – | –
16 | C=CC(=O)N1C[C@@H](n2cc(-c3cccnc3)nn2)[C@H](OCc2cc(Cl)cc(C(F)(F)F)c2)C1 (racemic) | 426 nM | 230 nM | 425 nM | > 10000 nM | 985 nM | – | –
17 | C=CC(=O)N1CCN(c2ncccn2)CC(OCc2ccc(C(F)(F)F)cc2)C1 (racemic) | 429 nM | 578 nM | 80 nM | 236 nM | 522 nM | – | –
18 | C=CC(=O)N1C[C@@H](n2cc(-c3ccncn3)nn2)[C@H](OCc2ccc(C(F)(F)F)cc2)C1 (racemic) | 51 nM | 103 nM | 40 nM | 718 nM | 206 nM | – | –
19 | C=CC(=O)N1C[C@@H](Nc2ncccn2)[C@H](OCc2ccc(C(F)(F)F)cc2)C1 (racemic) | 30 nM | 9 nM | 29 nM | 25 nM | 14 nM | 16 nM | 34 nM
20 | C=CC(=O)N1C[C@@H](n2cc(-c3cccnc3)nn2)[C@H](OCc2cc(C(F)(F)F)ccc2Cl)C1 (racemic) | 215 nM | 604 nM | 100 nM | 4430 nM | 1720 nM | – | –
21 | C=CC(=O)N1C[C@@H](Nc2ncc(F)cn2)[C@H](OCc2ccc(C(F)(F)F)cc2)C1 (racemic) | 26 nM | 17 nM | 30 nM | 21 nM | 16 nM | 28 nM | 114 nM
22 | C=CC(=O)N1C[C@@H](Cc2ccccn2)[C@H](OCc2ccc(C(F)(F)F)cc2)C1 (racemic) | 48 nM | 192 nM | 33 nM | 62 nM | 58 nM | 186 nM | 612 nM
23 | C=CC(=O)N1C[C@@H](n2ccnn2)[C@H](OCc2ccc(C(F)(F)F)cc2)C1 (racemic) | 20 nM | 79 nM | 31 nM | 406 nM | 153 nM | – | –
